Measurements published in publication PMC5677758 (Journal of the American Chemical Society, 2017).

Biological target: T1, GBA3 (Homo sapiens, UniProt Q9H227)
T1 sequence (Q9H227 1-469): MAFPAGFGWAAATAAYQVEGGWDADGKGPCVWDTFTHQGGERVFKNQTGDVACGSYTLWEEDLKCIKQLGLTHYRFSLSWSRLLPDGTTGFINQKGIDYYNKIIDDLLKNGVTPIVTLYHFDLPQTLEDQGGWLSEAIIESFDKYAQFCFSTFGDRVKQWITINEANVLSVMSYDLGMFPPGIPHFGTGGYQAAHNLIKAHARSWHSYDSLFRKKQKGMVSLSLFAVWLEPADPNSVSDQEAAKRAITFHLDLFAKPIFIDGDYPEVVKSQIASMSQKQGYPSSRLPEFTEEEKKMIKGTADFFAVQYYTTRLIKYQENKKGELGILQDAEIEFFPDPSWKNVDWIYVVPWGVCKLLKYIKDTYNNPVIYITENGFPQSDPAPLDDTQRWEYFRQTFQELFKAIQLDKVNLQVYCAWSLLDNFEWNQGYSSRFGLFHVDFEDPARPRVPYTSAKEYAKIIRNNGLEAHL
Experiment: GBA3 in vitro assay, homogenates of HEK293T overexpressing GBA3
Format: biochemical
Summary of the method: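 Lysate from HEK293T cells stably overexpressing human GBA3 was pretreated 30 min with 1 mM conduritol β epoxide to block GBA1. Assay in 100 mM Hepes pH 7.0 with 0.1% BSA for 1 h, with 0.05–5 mM 4MU-β-D-glucopyranoside plus inhibitor and no inhibitor preincubation. […] Duplicates; Ki from curve fit.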

## CCCCN1C[C@H](O)[C@@H](O)[C@H](O)[C@H]1CO [compound 1, N-butyldeoxynojirimycin]
  Ki: > 1000 µM
